PABP FP inh = PABP poly(A) RNA binding inhibitors, primary screen, biochemical, fluorescence polarization, uHTS; Polyadenylate-binding protein 1 (Homo sapiens), P11940; inhibition, % at 35 µM; actives 1% (n = 290,000); AID 2014, 2009;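 further: calls also rest on retests at 20 µM and on dose response follow-up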
MLLE-PAM2 inh = inhibitors of PABP1 MLLE–PAM2 peptide binding, primary screen, biochemical, fluorescence polarization, FITC-PAM2, GST-MLLE | inhibition, % at 20 µM | actives 0.36% (n = 360,000); in the data active means inhibition above about 35%, passing the limit was not always enough
ZTA DNA inh = ZTA (EBV) inhibition in EBNA-1 counter-screen; inhibition, % at 11 µM; actives 0.15% (n = 320,000); ZTA-DNA binding, fluorescence polarization; P03206; AID 2234; in the data active means inhibition above about 33%
Target sequence (P03206 whole entry, looked up): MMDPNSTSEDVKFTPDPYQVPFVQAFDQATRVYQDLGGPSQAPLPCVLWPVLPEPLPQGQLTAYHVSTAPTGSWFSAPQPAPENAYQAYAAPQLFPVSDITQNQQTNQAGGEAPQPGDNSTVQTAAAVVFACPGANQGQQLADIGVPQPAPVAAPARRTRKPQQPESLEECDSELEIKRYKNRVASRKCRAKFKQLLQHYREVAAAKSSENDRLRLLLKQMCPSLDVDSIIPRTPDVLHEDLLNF
eIF4H inh = human eIF4H binding inhibitors, primary screen, translation initiation inhibitor project, biochemical, uHTS, fluorescence polarization; Eukaryotic translation initiation factor 4H (Homo sapiens), Q15056; eIF4H fluorescence polarization binding assay; inhibition, % at 35 µM; actives 0.94% (n = 290,000);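 further: calls also rest on retests at 20 µM and on dose response follow-up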
NS3 helicase inh = inhibitors of HCV NS3 helicase, primary screen, biochemical, Cy5 molecular beacon fluorescence | Hepatitis C virus NS3 helicase | NS3 helicase DNA unwinding | inhibition, % at 10.9 µM | actives 0.56% (n = 290,000);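 active means inhibition above the mean of all tested compounds plus 3 SD, set per campaign, cut at about 35% in these data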
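Control set: DMSO versus 110 µM thioflavine S; Material: NS3 helicase fragment of HCV; Measured by: Cy5 fluorescence at 0 and 60 min, beacon hairpin quenching; Read-out basis: percent inhibition from t60/t0 fluorescence ratio; Times: reaction time 60 min, 25 °C; Repeats: single replicate; Compound dosing: single dose, 10.9 µM nominal final, DMSO 0.8% final.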
EBNA-1 inh = EBNA-1 DNA-binding inhibitors, primary screen, biochemical, fluorescence polarization. inhibition, % at 14.8 µM. actives 0.34% (n = 300,000); in the data active means inhibition above about 28%
Hits are given with their value; i = inactive; ? = inconclusive; nt = no result given; + = active, no number. Compounds with a hit are over-represented: about 2.1% of the library has one in this group of screens. Unless noted, how the calls were made is not given here.

SMILES | PABP FP inh | MLLE-PAM2 inh | ZTA DNA inh | eIF4H inh | NS3 helicase inh | EBNA-1 inh
O=C(O)c1ccccc1N=Nc1ccc(O)cc1 | nt | 41 | i | nt | nt | i
O=C(Nc1ccc2c(c1)nc1n2CCSC1)c1ccco1 | i | i | i | 72 | i | i
COc1ccc(Cc2c(C(C)(C)C)nc3c(C)cc(Br)cn23)c(C)c1 | nt | 47 | nt | nt | nt | nt
O=S(=O)(O)c1cc(Cl)cc(N=Nc2ccc(O)cc2O)c1O | nt | i | nt | nt | nt | nt
Cc1ccc2nc3c(cc(S(=O)(=O)c4ccccc4)c(=N)n3C3CCCC3)c(=O)n2c1 | nt | i | nt | nt | nt | nt
Cc1ccc(CN2CCN(/N=C/c3ccc(C(=O)O)cc3)CC2)cc1 | i | i | i | 85 | i | i
CCn1c(N)c(C(N)=O)sc1=S | ? | i | i | ? | i | i
COc1ccc(NC(=O)Nc2nnc(N3CCCCC3C)s2)cc1OC (stereo not given) | i | i | i | i | i | i
CCN1/C(=C/c2cc[n+](CCCS(=O)(=O)[O-])c3ccccc23)Sc2ccccc21 | i | i | i | 97 | i | i
Cc1ccc(Cl)cc1N1C(=O)CC(Sc2ncccn2)C1=O (stereo not given) | i | 42 | i | i | i | i
COCCNC(=O)Cn1cc(C(=S)N2CCOCC2)c2ccccc21 | i | i | i | i | i | i
O=C(C1CC1c1ccccc1)N1CCN(c2cccc(Cl)c2)CC1 (stereo not given) | i | i | nt | i | i | nt
CCOC(CCNC(=O)CCC(=O)Nc1ccc2nc(N3CCN(C)CC3)cc(C)c2c1)OCC | i | i | i | i | i | i
c1ccc2c(c1)CCN(c1nc3ccccc3n3cnnc13)C2 | i | i | i | i | i | i
O=C(NC(=S)Nc1ccc(-c2ccccc2)cc1)c1ccccc1 | nt | i | nt | nt | nt | nt
CCOc1ccccc1NC(=O)Nc1ccc(OC)nc1 | 49 | 48 | nt | i | i | nt
COc1cccc(-c2cc(C(=O)Nc3ccn(Cc4ccc(C)cc4)n3)no2)c1 | i | i | i | i | i | i
Cc1oc2c(c(C)cc3oc(=O)c(CC(=O)N[C@H](C(=O)O)C(C)C)c(C)c32)c1C | i | i | nt | i | i | nt
Cc1cccc(N2CSC3=C(C#N)C(c4ccc(C)o4)CC(=O)N3C2)c1 (stereo not given) | 118 | nt | i | 98 | i | i
Cc1cccc2sc(NNC(=O)C3=COCCO3)nc12 | i | i | i | i | i | i
CCN(C(=O)CN1CCCc2ccccc21)c1c(N)n(Cc2ccccc2)c(=O)[nH]c1=O | 109 | nt | nt | 99 | nt | nt
COc1cc(/C=N/NC(=O)c2ccncc2)c([N+](=O)[O-])cc1OC | i | i | i | i | i | i
CCc1ccc(S(=O)(=O)NC(=S)NC2CCCCC2)cc1 | i | 43 | i | i | i | i
Cc1ccc(-c2nnc(CN3CCCCC3C)o2)cc1 (stereo not given) | i | i | i | i | i | i
Cn1c(SCc2ccc([N+](=O)[O-])cc2)nc2c(c1=O)SCC2 | 105 | i | i | + | i | i
SMILES | PABP FP inh | MLLE-PAM2 inh | ZTA DNA inh | eIF4H inh | NS3 helicase inh | EBNA-1 inh
CCOc1ncccc1C(=O)Nc1cc(S(=O)(=O)N2CCCCC2)ccc1Cl | nt | i | i | nt | nt | nt
COc1cc(CNc2ccc(N3CCCC3)cc2)ccc1OCc1ccccc1F | i | i | 79 | i | i | 65
COc1ccc(OC)c(C2CC(=O)N3CN(c4ccccc4)CSC3=C2C#N)c1 (stereo not given) | i | i | i | i | i | i
OC1(c2ccccc2F)CCN(Cc2nnnn2Cc2ccc(F)cc2)CC1 | i | i | i | i | i | i
c1ccc(-n2ncc3c2ncn2nc(-c4ccco4)nc32)cc1 | i | i | i | 50 | i | i
CC(C)NC(=O)c1cc(C2CCCCN2C(=O)c2cc(C(C)(C)C)nn2C)on1 (stereo not given) | nt | i | nt | nt | nt | nt
C=CC[C@@H](CC(=O)NCCO)C(=O)N[C@@H](COC(=O)[C@@H](CC=C)Cc1ccc(F)cc1)Cc1ccccc1 | nt | i | nt | nt | nt | nt
Cc1ccccc1C1C(C#N)=C2N=C(N)c3c(sc4c3CCCCC4)N2C2=C1C(=O)CC(C)(C)C2 (stereo not given) | i | i | i | 114 | i | i
CC(=O)Nc1ccc(NC(=O)CCC(=O)OCC(=O)c2cccc([N+](=O)[O-])c2)cc1 | i | i | i | i | i | i
O=C(c1cc2c(s1)CCCC2)N1CCN(S(=O)(=O)c2ccccc2)CC1 | nt | i | i | nt | nt | i
O=C1CCCC2=C1C(c1ccco1)Nc1ccc(C(=O)c3ccccc3)cc1N2 (stereo not given) | 53.2 | i | i | 81.5 | i | i
CN1CCN(CC(=O)Nc2cccc(S(=O)(=O)N(C)c3ccccc3)c2)CC1 | nt | i | i | nt | nt | nt
CCc1ccccc1N1CSC2=C(C#N)C(c3ccccc3F)CC(=O)N2C1 (stereo not given) | 93 | i | i | 78 | i | i
CC(C)(C)NC(=O)C(c1ccccn1)N(C(=O)c1csnn1)C1CCCCC1 (stereo not given) | i | i | i | i | i | i
COc1ccc(C(=O)Nc2ccc(N3CCN(C(=O)c4ccccc4C)CC3)cc2)cc1 | i | i | i | i | i | i
COc1ccc(CC(=O)O/N=C(\N)c2ccc(OC)cc2)cc1 | i | i | i | i | i | i
COc1ccc2c(c1)c1ccc3c(c1n2C)C(=O)C=CC3=O | i | 49 | nt | i | i | nt
CCN(CC)c1ccc(NC(=O)CSc2ccsc2[N+](=O)[O-])c(C)c1 | 12 | i | i | ? | i | i
CCOC(=O)c1sc(N)c(C#N)c1COC(=O)CNC(=O)c1ccccc1 | 126 | i | i | i | i | i
Nc1nnc(SCc2ccccc2Cl)s1 | 52.1 | i | i | 7.2 | i | i
C=CCSc1nc(N2CCOCC2)c2c(c1C#N)CC(C)(C)N(C)C2 | 24 | i | i | 50 | i | i
CCc1cccc(CC)c1NC(=O)CSc1nnc(C2CC2)n1N | nt | i | nt | nt | nt | nt
NS(=O)(=O)c1ccc(NC(=O)C2(c3ccccc3)CCCC2)cc1 | 94 | i | i | ? | i | i
Cc1ccccc1N=C1NC(=O)/C(=C/c2cccn2-c2cccc(C(=O)O)c2)S1 | i | nt | nt | 98 | i | nt
Cc1cc(C(=O)Nc2sc(C)c(C)c2C#N)no1 | i | i | i | i | i | i
Cc1cccc(-c2nc(=S)c3c(o2)CCCC3)c1 | i | 45 | i | i | i | i
Cc1ccc(C)n1-c1cccc(C(=O)Nc2ccccc2)c1 | i | i | i | i | i | i
CC(=O)Nc1ccc(SC[C@H](Cc2ccccc2)N2CC[C@@H](O)CCC2=O)cc1 | nt | 40.6 | i | nt | nt | nt

Screens as filed in PubChem BioAssay.
